Assay results collected from several papers.
Each line is one published result; the experiments were not run side by side. Converted amounts (≈) assume the structure as drawn.

COc1ccc(N=Nc2c(N)nn3c(-c4ccc(C)cc4)cc(-c4ccc(OCc5ccccc5)cc4)nc23)cc1
MBC (Enterobacter cloacae; microbial killing; ATCC23355): 125 µg/mL (≈ 231 µM)

O=C(NCc1cn(Cc2ccc(Cl)cc2)nn1)Nc1ccccc1Br
viability (NCI-H1299; cell growth or viability, CCK-8; 50 µM, 72 h): 90.7%

COc1ccc(NC(=O)Nc2cccc(-c3cn(Cc4ccc(C)cc4)nn3)c2)cc1
viability (NCI-H1299; cell growth or viability, CCK-8; 50 µM, 72 h): 156%

O=C(Nc1ccc(Cl)cc1)Nc1ccc(-c2cn(Cc3ccc(Cl)cc3)nn2)cc1
viability (NCI-H1299; cell growth or viability, CCK-8; 50 µM, 72 h): 88.1%

COc1ccc(NC(=O)Nc2ccc(-c3cn(Cc4cccc(Cl)c4)nn3)cc2)cc1
viability (NCI-H1299; cell growth or viability, CCK-8; 50 µM, 72 h): 93.7%

Cc1ccc(N=Nc2c(N)nn3c(-c4ccc(C)cc4)cc(-c4ccc(OCc5ccccc5)cc4)nc23)cc1
MBC (Enterobacter cloacae; microbial killing; ATCC23355): 62.5 µg/mL (≈ 119 µM)

O=C(Nc1ccc(-c2cn(Cc3ccc(Cl)cc3)nn2)cc1)Nc1ccccc1Br
viability (NCI-H1299; cell growth or viability, CCK-8; 50 µM, 72 h): 109%

CN(C)CCNC(=O)c1ccc(-c2nc3ccc4[nH]ncc4c3c3c2CCCC3)c(F)c1
GI50 (22Rv1; cell growth or viability; 72 h): 1.28 µM

COc1ccc(N=Nc2c(N)nn3c(-c4ccc(Cl)cc4Cl)cc(-c4ccc(OCc5ccccc5)cc4)nc23)cc1
MBC (Enterobacter cloacae; microbial killing; ATCC23355): 250 µg/mL (≈ 420 µM)

COc1ccc(NC(=O)Nc2ccc(-c3cn(Cc4ccc(C)cc4)nn3)cc2)cc1
viability (NCI-H1299; cell growth or viability, CCK-8; 50 µM, 72 h): 104%

Cc1ccc2[nH]nc(-c3nnc(Nc4ccc(O)cc4)s3)c2c1
MIC (Serratia marcescens; microbial growth; ATCC8100): 62.8 µg/mL (≈ 194 µM)

Cc1n[nH]c2ccc3nc(-c4ccc(C(=O)NCCN(C)C)cc4)c4c(c3c12)CCCCC4
GI50 (22Rv1; cell growth or viability; 72 h): 7.15 µM

O=C(Nc1cccc(-c2cn(Cc3ccc(Cl)cc3)nn2)c1)Nc1ccccc1Br
viability (NCI-H1299; cell growth or viability, CCK-8; 50 µM, 72 h): 130%

CN(C)CCNC(=O)c1ccc(-c2nc3ccc4[nH]ncc4c3c3c2CCCCC3)cc1
GI50 (22Rv1; cell growth or viability; 72 h): 4.12 µM

O=C(Nc1ccc(-c2cn(Cc3ccc(Br)cc3)nn2)cc1)Nc1ccccc1Br
viability (NCI-H1299; cell growth or viability, CCK-8; 50 µM, 72 h): 115%

Cc1ccc(-c2cc(-c3ccc(OCc4ccccc4)cc3)nc3c(N=Nc4ccc(F)cc4)c(N)nn23)cc1
MBC (Enterobacter cloacae; microbial killing; ATCC23355): 125 µg/mL (≈ 236 µM)

O=C(Nc1ccc(Cl)cc1)Nc1cccc(-c2cn(Cc3cccc(Br)c3)nn2)c1
viability (NCI-H1299; cell growth or viability, CCK-8; 50 µM, 72 h): 94.7%

Cc1ccc(N=Nc2c(N)nn3c(-c4ccc(Cl)cc4Cl)cc(-c4ccc(OCc5ccccc5)cc4)nc23)cc1
MBC (Enterobacter cloacae; microbial killing; ATCC23355): 62.5 µg/mL (≈ 108 µM)

Cc1ccc2[nH]nc(-c3nnc(Nc4ccc(Br)cc4)s3)c2c1
MIC (Serratia marcescens; microbial growth; ATCC8100): 257 µg/mL (≈ 664 µM)
